Experimental data of several laboratories.
Target: Homeodomain-interacting protein kinase 3 (HIPK3, Homo sapiens, UniProt Q9H422)

CN(C)c1ncc(F)c(-c2cnn3ncccc23)n1 — remaining binding (binding; 1 µM): 65%
CS(=O)(=O)c1cc(C2(NC(=O)c3cncc4c3cnn4-c3ccc(F)cc3)CC2)ccn1 — remaining binding (cell-free assay; competition with immobilised ligand; 1 µM): 85%
C=CC(=O)N1CCC(C(=O)NCC(=O)N2CCN(c3nc(-c4cnc(N)nc4C(F)F)nc(N4CCOCC4)n3)CC2)CC1 — remaining binding (binding; competition with immobilised ligand; 1 µM): 100%
c1cnn2ncc(-c3ccnc(N4CCC45COC5)n3)c2c1 — remaining binding (binding; 1 µM): 50%
O=C(c1ccc(Nc2ncc(Cl)c(-c3cc4ccccc4s3)n2)cc1)N1CCC(N2CCCC2)CC1 — remaining binding (binding; competition with immobilised ligand; 1 µM): 1.8%
CCCCN(CCCC)C(=O)CN1C[C@@H](c2cc(OC)c3c(c2)OCO3)[C@H](C(=O)O)[C@H]1CC(C)(C)CCC — remaining binding (cell-free assay; competition with immobilised ligand; 1 µM): 100%
c1cncc(-c2cccc(Nc3nccc(NC4CCCCC4)n3)c2)c1 — remaining binding (binding; competition with immobilised ligand; 10 µM): 57%
CN(C)C(=O)Cn1cc(-c2nc(C3(c4ccc(-c5cnc(N)nc5)cc4)CC3)no2)cn1 — remaining binding (cell-free assay; competition with immobilised ligand; 1 µM): 71%
FC(F)(F)Oc1cccc(-c2cnc3ccc(-c4ccncc4)nn23)c1 — remaining binding (cell-free assay; competition with immobilised ligand; 5 µM): 0.7%
Cc1cc(NC(=O)c2cccc(S(F)(F)(F)(F)F)c2)cc(-n2ccn3nc(-c4cccnc4)cc23)c1 — remaining binding (cell-free assay; competition with immobilised ligand; 1 µM): 88.8%
COc1cnc(Nc2cccc(S(N)(=O)=O)c2)nc1N1CCN(c2ccccc2)CC1 — remaining binding (binding; competition with immobilised ligand; 1 µM): 100%
C[C@@H]1CCN(c2nccc(-c3cnn4ncccc34)n2)C1 — remaining binding (binding; 1 µM): 68%
O=C(c1ccc(Nc2nccc(-c3cc4ccccc4s3)n2)cc1)N1CCC(N2CCCC2)CC1 — remaining binding (binding; competition with immobilised ligand; 1 µM): 19%
O=C(NCC1CCOCC1)c1n[nH]cc1NC(=O)c1c(F)cccc1F — remaining binding (binding; competition with immobilised ligand; 1 µM): 63%
CC1CCCN1c1nccc(-c2cnn3ncccc23)n1 (stereo not shown) — remaining binding (binding; 1 µM): 100%
O=C(Nc1ccc(Oc2ccc(F)cc2)cc1)N1CCc2ncccc2[C@H]1c1ccc(F)cc1 — remaining binding (cell-free assay; competition with immobilised ligand; 1 µM): 92%
N[C@H]1CCN(c2nccc(-c3cnn4ncccc34)n2)C1 — remaining binding (binding; 1 µM): 91%
O=C(c1ccc(Nc2ncc(Cl)c(-c3ccc(Cl)s3)n2)cc1)N1CCC(N2CCCC2)CC1 — remaining binding (binding; competition with immobilised ligand; 1 µM): 3.5%
O=C(NCc1ncc(C(F)(F)F)cc1Cl)c1ccc2c(c1)C1(CCS(=O)(=O)CC1)[C@@H](C1CC1)N2S(=O)(=O)c1ccc(F)cc1 — remaining binding (cell-free assay; competition with immobilised ligand; 1 µM): 81%
Cc1cnn2ncc(-c3ccnc(N(C)C)n3)c2c1 — remaining binding (binding; 1 µM): 68%
O=C(O)c1cc(-c2ccc(C3CCNCC3)cc2)c2ccc(-c3ccc(C(F)(F)F)cc3)cc2c1 — remaining binding (cell-free assay; competition with immobilised ligand; 1 µM): 100%
COc1ccnn2ncc(-c3ccnc(N(C)C)n3)c12 — remaining binding (binding; 1 µM): 80%
